Where a SMILES comes first, the peptide text is derived from it. [ ]: non-standard residue; d: D form. Orn = NCCC[C@H](N)C(=O)O
How the values were obtained:
Type in all cases: functional
Staphylococcus aureus [1] = assay: Antibacterial activity against methicillin-resistant Staphylococcus aureus ATCC 33592 in presence of 25 mg/L calcium by microdilution method
Summary of the method: (§1)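 CLSI broth microdilution in cation-adjusted Mueller-Hinton broth (CAMHB); compounds dissolved in CAMHB or a little DMSO then broth. Overnight cultures suspended in saline to 0.5 McFarland, diluted 1:100 in CAMHB and added to wells of diluted compound. Drug-free wells subcultured quantitatively for actual colony counts. Calcium at 25 or 50 mg/L as the line states.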

Staphylococcus aureus [2] = assay: Antibacterial activity against methicillin-susceptible Staphylococcus aureus ATCC 29213 in presence of 25 mg/L calcium by microdilution method; summary of the method: as §1
Enterococcus faecalis [3] = assay: Antibacterial activity against Enterococcus faecalis ATCC 29212 in presence of 25 mg/L calcium by microdilution method; summary of the method: as §1
Escherichia coli = assay: Antibacterial activity against Escherichia coli ATCC 25922 in presence of 25 mg/L calcium by microdilution method
Summary of the method: (§2)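 CLSI broth microdilution MIC. Compounds dissolved in cation-adjusted Mueller-Hinton broth (CAMHB), or in a little DMSO then broth. Overnight cultures suspended in saline to 0.5 McFarland, diluted 1:100 in CAMHB, added to wells of diluted compound. Drug-free wells quantitatively subcultured to confirm actual colony counts. Calcium at 25 or 50 mg/L.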

[4] = tested on: Staphylococcus epidermidis; assay: Antibacterial activity against methicillin-resistant Staphylococcus epidermidis MRL 19010 in presence of 25 mg/L calcium by microdilution method; summary of the method: as §1
Enterococcus faecalis [5] = assay: Antibacterial activity against vancomycin-resistant Enterococcus faecalis MRL 17001 in presence of 25 mg/L calcium by microdilution method; summary of the method: as §1
Bacillus subtilis = assay: Antibacterial activity against Bacillus subtilis MRL 18734 in presence of 25 mg/L calcium by microdilution method; summary of the method: as §2
Bacillus cereus = assay: Antibacterial activity against Bacillus cereus MRL 18731 in presence of 25 mg/L calcium by microdilution method; summary of the method: as §2

SMILES	MIC (Staphylococcus aureus [1]) [µg/mL]	MIC (Staphylococcus aureus [2]) [µg/mL]	MIC (Enterococcus faecalis [3]) [µg/mL]	MIC (Escherichia coli) [µg/mL]	MIC [4] [µg/mL]	MIC (Enterococcus faecalis [5]) [µg/mL]	MIC (Bacillus subtilis) [µg/mL]	MIC (Bacillus cereus) [µg/mL]
CC(C)C[C@@H]1NC(=O)[C@H](CCCN)NC(=O)[C@H](C(C)C)NC(=O)[C@H](Cc2c(F)c(F)c(F)c(F)c2F)NC(=O)[C@H](CCC(N)=O)NC(=O)[C@H](CC(N)=O)NC(=O)[C@@H](Cc2ccccc2)NC(=O)[C@H](Cc2c(F)c(F)c(F)c(F)c2F)NC(=O)[C@@H]2CCCN2C(=O)[C@@H](Cc2ccccc2)NC1=O	> 256	> 256	32	> 256	256	32	128	256
CC(C)C[C@@H]1NC(=O)[C@H](CCCN)NC(=O)[C@H](C(C)C)NC(=O)[C@H](Cc2ccc(O)cc2)NC(=O)[C@H](CCCCN)NC(=O)[C@H](CC(N)=O)NC(=O)[C@@H](Cc2ccccc2)NC(=O)[C@H](Cc2ccccc2)NC(=O)[C@@H]2CCCN2C(=O)[C@@H](Cc2ccccc2)NC1=O (cyclo(F[dF]NKYV[Orn]L[dF]P))	4	4	2	128	2	2	2	2
CC(C)C[C@@H]1NC(=O)[C@H](CCCN)NC(=O)[C@H](C(C)C)NC(=O)[C@H](Cc2c(F)c(F)c(F)c(F)c2F)NC(=O)[C@H](CCC(N)=O)NC(=O)[C@H](CC(N)=O)NC(=O)[C@@H](Cc2ccccc2)NC(=O)[C@H](Cc2ccccc2)NC(=O)[C@@H]2CCCN2C(=O)[C@@H](Cc2ccccc2)NC1=O	16	16	2	> 256	2	2	8	8
CC(C)C[C@@H]1NC(=O)[C@H](CCCN)NC(=O)[C@H](C(C)C)NC(=O)[C@H](Cc2ccc(O)cc2)NC(=O)[C@H](CCCCN)NC(=O)[C@H](CC(N)=O)NC(=O)[C@@H](CCCCN)NC(=O)[C@H](Cc2c(F)c(F)c(F)c(F)c2F)NC(=O)[C@@H]2CCCN2C(=O)[C@@H](Cc2ccccc2)NC1=O	8	8	16	32	4	4	2	4
CC(C)C[C@@H]1NC(=O)[C@H](CCCN)NC(=O)[C@H](C(C)C)NC(=O)[C@H](Cc2ccc(O)cc2)NC(=O)[C@H](CCCCN)NC(=O)[C@H](CC(N)=O)NC(=O)[C@@H](Cc2ccccc2)NC(=O)[C@H](Cc2c(F)c(F)c(F)c(F)c2F)NC(=O)[C@@H]2CCCN2C(=O)[C@@H](Cc2ccccc2)NC1=O	8	16	4	> 256	4	4	8	8

— ChEMBL document CHEMBL1137436, “Development of Tyrocidine A analogues with improved antibacterial activity” (2007)
